# Neddyl block = inhibitors of human cullin neddylation; TR-FRET cullin neddylation, biochemical; calls only at 25 µM; actives 0.58% (n = 360,000); in the data active = inhibition above about 36%
# DNA FID counter = counter-screen for HCV NS3 helicase inhibitors: DNA intercalator displacement. inhibition, % at 7.9 µM. DNA fluorescent intercalator displacement, fluorescence. actives 0.17% (n = 290,000); in the data active = inhibition above about 37%;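 also: 0% = vehicle and 100% = reference compound; higher means more ethidium bromide displaced from hairpin DNA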
# RAD52 inh = blocks human RAD52 DNA annealing. P43351. recombinant RAD52 DNA annealing, FRET fluorescence. inhibition, % at 18.7 µM. actives 0.46% (n = 360,000);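 active = every replicate showing at least 50% inhibition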
# Apaf1 inhib = human Apaf-1 inhibition; O14727; reconstituted apoptosome caspase-3 activity, DEVD-Rh110 fluorescence; inhibition, % at 20 µM; actives 0.71% (n = 330,000); AID 489030; active = inhibition of at least 40% at 20 µM;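 also: plate controls were DMSO wells for no effect and DEVD-CHO caspase inhibitor wells for full effect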
# Target sequence (O14727 whole entry, looked up): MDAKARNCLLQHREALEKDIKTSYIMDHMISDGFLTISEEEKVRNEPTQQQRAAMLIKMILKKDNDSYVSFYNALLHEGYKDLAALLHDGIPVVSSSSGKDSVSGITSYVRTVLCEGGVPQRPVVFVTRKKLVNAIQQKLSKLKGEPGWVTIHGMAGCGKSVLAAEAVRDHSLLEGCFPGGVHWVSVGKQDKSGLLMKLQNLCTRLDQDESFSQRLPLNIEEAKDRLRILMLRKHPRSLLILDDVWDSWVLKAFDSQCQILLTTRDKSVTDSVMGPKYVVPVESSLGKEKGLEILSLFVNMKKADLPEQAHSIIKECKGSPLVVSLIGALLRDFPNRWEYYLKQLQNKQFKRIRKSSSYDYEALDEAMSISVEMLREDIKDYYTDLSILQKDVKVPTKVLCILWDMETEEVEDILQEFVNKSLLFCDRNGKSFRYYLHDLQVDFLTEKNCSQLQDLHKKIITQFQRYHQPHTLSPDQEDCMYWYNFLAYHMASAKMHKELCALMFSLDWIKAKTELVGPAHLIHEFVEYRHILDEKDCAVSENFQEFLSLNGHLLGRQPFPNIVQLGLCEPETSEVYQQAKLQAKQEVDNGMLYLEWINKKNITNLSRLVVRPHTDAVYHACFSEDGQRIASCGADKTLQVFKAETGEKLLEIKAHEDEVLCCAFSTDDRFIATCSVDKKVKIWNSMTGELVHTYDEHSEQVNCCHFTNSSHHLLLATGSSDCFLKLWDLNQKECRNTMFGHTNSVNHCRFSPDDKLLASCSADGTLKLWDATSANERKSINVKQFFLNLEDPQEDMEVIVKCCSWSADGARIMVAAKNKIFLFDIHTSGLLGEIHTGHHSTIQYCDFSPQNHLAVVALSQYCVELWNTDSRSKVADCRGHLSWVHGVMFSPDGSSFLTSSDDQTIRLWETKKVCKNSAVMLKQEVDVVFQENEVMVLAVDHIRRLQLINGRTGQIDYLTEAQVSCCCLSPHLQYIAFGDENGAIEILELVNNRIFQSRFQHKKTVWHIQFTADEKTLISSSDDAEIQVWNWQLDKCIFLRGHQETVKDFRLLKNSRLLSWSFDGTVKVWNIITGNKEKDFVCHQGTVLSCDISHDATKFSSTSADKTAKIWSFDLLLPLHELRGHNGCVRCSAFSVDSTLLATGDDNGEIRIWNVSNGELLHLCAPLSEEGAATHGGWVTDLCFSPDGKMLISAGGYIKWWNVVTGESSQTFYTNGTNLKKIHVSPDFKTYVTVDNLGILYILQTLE
#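 System: Apoptosome proteins | Medium: Hepes pH 7.5 with detergent and BSA | Also added: Cytochrome c trigger plus (Z-DEVD)2-Rh110 caspase-3 substrate | Incubation: 30 min compound preincubation, 50 min activation, room temperature | Detection: Rhodamine 110 fluorescence at Ex 480/Em 540 nm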
# RAD54 branch = RAD54 (human) branch migration inhibition; Q92698; RAD54 Holliday junction branch migration, FAM/BHQ fluorescence; inhibition, % at 10.4 µM; actives 0.14% (n = 360,000); AID 602329;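 active = mean normalized replicate activity at least 40 and at least half of replicates scoring 40 or more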;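 also: 0% = median of neutral control wells and 100% = median of positive control wells; inhibitors cause a drop in the FAM fluorescence signal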
# UBC13 polyUb = inhibitors of human UBC13 polyubiquitin chain formation; inhibition, % at 20 µM; P61088; TR-FRET; actives 0.47% (n = 330,000); in the data active = inhibition above about 45%, passing the limit was not always enough
# Apaf-1 inh conf = confirmation of Apaf-1 inhibitors; AID 504614; actives 25% (n = 1,800); shares compounds with Apaf1 inhib; reconstituted apoptosome, caspase-3 DEVD-Rh110 fluorescence; inhibition, % at 20 µM;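 active = mean inhibition of at least 40% at 20 µM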;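 also: plate controls were DMSO wells for no effect and DEVD-CHO caspase inhibitor control wells for full effect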
# Rh110 interf inh = Rh110 signal interference in Apaf-1 inhibitor counter-screen; Rh110 fluorescence interference, quenched caspase reaction; activation (fluorescence interference), % at 20 µM; shares compounds with Apaf1 inhib; 1,800 tested, under 10 active; AID 504615;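 active = signal rise of 40% or more at 20 µM, treated as a fluorescence artifact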
# Fluor interf inh = Apaf-1 inhibitor counter-screen fluorescence artifact; shares compounds with Apaf1 inhib; fluorescence interference counterscreen, Apaf-1 assay format; IC50, µM; 460 tested, under 10 active; call rule not given here
# The depositor's hits bear a star; i = inactive; . = not tested or not shown; + = active, no number. Sampled rows, rich in hits. Any-hit rate of the full collection: about 1.6%.
SMILES,Neddyl block,DNA FID counter,RAD52 inh,Apaf1 inhib,RAD54 branch,UBC13 polyUb,Apaf-1 inh conf,Rh110 interf inh,others
C[C@H](CO)N1C[C@H](C)[C@H](CN(C)C(=O)Nc2ccc(F)cc2)Oc2ncc(C#CCN(C)C)cc2C1=O,.,.,-26.7,.,-7.6,.,.,.,
CC(C)C[C@H]1CN=C(Nc2ccccc2)N1CC1CCCC1,i,9.8,-16.8,-6.4,-0.8,5.0,.,.,
CCOC(=O)C1=C(CN2CCN(c3ccc(F)cc3)CC2)NC(=O)NC1c1cccs1 (stereo not drawn),i,-26.9,.,41.2*,0.4,0.3,22.7,13.9,
O=C(NCCCN1CCOCC1)NC1CCCCC1,i,0.4,.,2.3,-1.5,-3.6,.,.,
CSCCC(NC(=O)c1ccccc1Br)C(=O)N1CCN(C(C)=O)CC1 (stereo not drawn),i,.,12.6,48.1*,-5.4,1.0,37.3,-1.1,
COc1cccc(NC(=O)N[C@@H]2CC[C@@H](CC(=O)NCc3ccccn3)O[C@@H]2CO)c1,.,.,3.6,.,7.3,.,.,.,
COCCOc1cc(NCc2ccccc2)c2ncn(C(C)C)c2c1,i,.,-20.5,68.1*,-2.7,-7.3,28.7,0.7,
CCC(=O)N1C[C@H](O)COC[C@H]2O[C@@H](CC(=O)NCc3ccc(Oc4ccccc4)cc3)CC[C@@H]21,.,.,10.5,.,-1.7,.,.,.,
CC(=O)Nc1ccc(C(=O)COC(=O)c2nc3nc(C)cc(C)n3n2)cc1,i,.,-3.1,41.2*,-16.3,-10.9,10.0,2.3,
S=C(Nc1ccc(N2CCOCC2)cc1)Nc1ccc2nc(-c3ccco3)c(-c3ccco3)nc2c1,i,-19.3,.,41.3*,1.2,31.8,26.0,8.8,
Cc1noc(C)c1S(=O)(=O)Nc1ccc2c(c1)CC(=O)N([C@@H](C)CO)C[C@@H](C)[C@H](CN(C)C(=O)Nc1ccc(F)cc1)O2,.,.,9.4,.,0.5,.,.,.,
CC1(c2ccc(OC(F)F)cc2)NC(=O)N(CC(=O)Nc2ccc(N3CCCCC3)cc2)C1=O (stereo not drawn),i,.,-6.7,53.2*,.,5.2,18.8,4.0,
O=C1NC(c2ccc(-c3ccccc3[N+](=O)[O-])o2)C(C(=O)c2ccc(F)cc2)C(O)(C(F)(F)F)N1 (stereo not drawn),i,-12.0,.,51.1*,-2.3,-23.4,12.6,9.0,
CN(C)CCNC(=O)C(=O)Nc1cc2c3c(c1)CCC(=O)N3CCC2,i,-9.1,2.7,4.8,8.4,1.6,.,.,
COc1ccc(C(=O)c2c(C(F)(F)F)oc3c2C(=O)c2ccccc2C3=O)cc1,i,6.3,.,78.6*,.,-46.3,84.5*,13.9,Fluor interf inh=>100
CCc1ccc(NC(=O)[C@H](Cc2c[nH]c3ccccc23)NC(=O)[C@@H]2Cc3ccccc3CN2)cc1,i,11.7,-43.2,41.1*,-8.8,11.9,18.4,0.9,
COc1ccc(NC(=O)N(C)C[C@H]2OCc3ccccc3-c3ccccc3C(=O)N([C@@H](C)CO)C[C@H]2C)cc1,.,.,3.1,.,5.7,.,.,.,
Oc1ccccc1/C=N/Nc1cc(N2CCCC2)nc(N2CCCC2)n1,i,-7.3,.,97.7*,-2.7,-12.5,99.8*,3.5,Fluor interf inh=>100
COC(=O)C[C@@H]1CC[C@H]2[C@H](COc3ccc(NC(=O)Nc4ccccc4C)cc3C(=O)N2C)O1,.,.,-12.0,.,2.5,.,.,.,
Cc1cc(O)c2c(c1O)C(=O)[C@]13C(=C2O)C(=O)[C@@H]2[C@@H](O)[C@H]1[C@@H]1[C@H](O)[C@H]3C(=O)C3=C(O)c4c(O)cc(C)c(O)c4C(=O)[C@]312,i,.,.,68.5*,-5.5,-275.8,58.6*,6.7,Fluor interf inh=>100
OC[C@@H]1CN(Cc2ccc3c(c2)OCO3)C[C@H](n2cnc3c(N4CCOCC4)ncnc32)O1,i,.,-11.0,.,-2.5,.,.,.,
Cc1[nH]n(-c2ccccc2)c(=O)c1/C=N/NC(=O)c1ccc(O)cc1O,+,-5.8,-12.2,73.4*,-11.4,-33.3,83.7*,8.9,Fluor interf inh=>100
COc1ccc(CN2CC(C(=O)NCc3ccc4c(c3)OCO4)CC2=O)cc1 (stereo not drawn),i,-9.2,.,0.4,0.3,6.5,.,.,
COc1ccc(NCc2cc3cc(OC)ccc3[nH]c2=O)cc1,i,6.4,-9.3,47.3*,-3.7,-33.5,61.7*,5.9,Fluor interf inh=>100
Cc1nc(NC(=O)c2ccc(Cl)cc2)nc2cc3c(cc12)OCO3,i,-2.6,.,4.3,4.6,19.6,.,.,
SMILES,Neddyl block,DNA FID counter,RAD52 inh,Apaf1 inhib,RAD54 branch,UBC13 polyUb,Apaf-1 inh conf,Rh110 interf inh,others
COc1cccc(CN(C)C(=O)c2ccc(OCC(=O)Nc3cccc(C(F)(F)F)c3)c(OC)c2)c1,i,.,8.9,25.1,6.5,2.1,.,.,
COC(=O)CCC(=O)OC1(C)C(=O)C=C2C=C(C3CC3)N(c3ccc(CO)cc3)C=C2C1=O (stereo not drawn),.,.,.,6.0,.,-61.7,.,.,
CCCC(=O)OCCNc1cc(SCc2ccco2)c2nonc2c1[N+](=O)[O-],i,6.4,.,57.1*,.,-37.9,-1.3,0.3,
C[C@H]1CN([C@@H](C)CO)C(=O)c2cc(NC(=O)CCC(F)(F)F)ccc2O[C@@H]1CN(C)C(=O)Nc1ccc2c(c1)OCO2,.,.,-8.1,.,1.4,.,.,.,
O=C(Cc1ccccc1)N1CC2(C1)[C@H](c1ccccc1)[C@@H](CO)N2S(=O)(=O)Cc1ccccc1,.,.,-162.8,.,.,.,.,.,
C#CCOCCOCCOCCNc1nc(N2CCN(C(=O)[C@H](CC(N)=O)n3cc(C(N)[C@H](C)CC)nn3)CC2)nc(N2CCN(C(=O)[C@H](CC(N)=O)n3cc(C(N)[C@@H](C)CC)nn3)CC2)n1 (stereo partly drawn),i,.,1.7,15.6,-23.4,13.5,.,.,
C[C@H](CO)N1C[C@H](C)[C@@H](CN(C)Cc2ccc(Cl)c(Cl)c2)Oc2c(NC(=O)CCC(F)(F)F)cccc2C1=O,i,.,-6.1,46.1*,0.0,7.0,22.9,17.4,
C[C@@H]1CN([C@@H](C)CO)C(=O)c2cc(NC(=O)Nc3cccc4ccccc34)ccc2O[C@@H](C)CCCCO[C@@H]1CN(C)S(=O)(=O)c1ccc(F)cc1,.,.,-20.6,.,-7.3,.,.,.,
c1ccc(-c2nc3ccccc3[nH]2)cc1,i,-0.3,-17.8,8.2,-13.6,-16.2,.,.,
O=C(CSc1nc(=O)n2ccccc2n1)NCc1ccccc1Cl,i,.,-9.9,48.5*,2.6,-3.1,-5.5,-0.8,
CC(C)OCCCNC1=C(Cl)C(=O)c2ccccc2C1=O,i,-3.6,-6.2,52.8*,-5.6,-279.4,28.5,3.6,
O=C(NCCOc1nc(N2CCCCC2)nc(N2CCCCC2)n1)Nc1ccccc1,i,-6.1,-3.0,40.9*,6.9,-8.9,14.7,10.6,
CC(=O)C1=C(O)C(=O)N(CCc2c[nH]c3ccccc23)C1c1ccco1 (stereo not drawn),i,-8.5,.,42.9*,-1.0,-36.7,-1.4,4.7,
O=C1Cc2ccccc2C(=O)N1OCc1ccc(Cl)cc1,i,-12.8,-9.2,95.3*,.,-43.8,28.8,10.0,
O=C1Cc2cc([N+](=O)[O-])ccc2N1c1c(Cl)cccc1Cl,i,-3.0,-13.6,43.2*,-1.9,-21.5,11.0,1.6,

# Source: PubChem BioAssay
